Laboratory results as given in ChEMBL document CHEMBL3044844, “Synthesis and antimicrobial evaluation of some novel 1,2,4-triazole and 1,3,4-thiadiazole derivatives” (2013).
Converted amounts (≈) assume the structure as drawn.

What was measured:
Assay type in all cases: functional
[1] = system: Micrococcus luteus; test: Antibacterial activity against Micrococcus luteus ATCC 10240 assessed as growth inhibition after 18 hr by CLSI broth microdilution method; details: ATCC 10240, 18 h
Procedure, shortened: (§1)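 Inoculum: 0.5 McFarland suspension (150 × 10^6 CFU/mL) in sterile 0.85 % NaCl, 2 μL into 198 μL Mueller–Hinton broth. Compound stocks in DMSO; twofold dilutions, final 0.24–1,000 μg/mL. Incubated 35 °C, 18 h; OD600 read. MIC taken as lowest concentration with no visible growth. Controls: compound-free broth with DMSO, and bacteria-free compound blanks.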

[2] = system: Bacillus cereus; test: Antibacterial activity against Bacillus cereus ATCC 10876 assessed as growth inhibition after 18 hr by CLSI broth microdilution method; details: ATCC 10876, 18 h; procedure, shortened: as §1
[3] = system: Bacillus spizizenii; test: Antibacterial activity against Bacillus subtilis subsp. spizizenii ATCC 6633 assessed as growth inhibition after 18 hr by CLSI broth microdilution method; details: ATCC 6633, 18 h; procedure, shortened: as §1
[4] = system: Staphylococcus epidermidis; test: Antibacterial activity against Staphylococcus epidermidis ATCC 12228 assessed as growth inhibition after 18 hr by CLSI broth microdilution method; details: ATCC 12228, 18 h; procedure, shortened: as §1
[5] = system: Staphylococcus aureus; test: Antibacterial activity against Staphylococcus aureus ATCC 6538 assessed as growth inhibition after 18 hr by CLSI broth microdilution method; details: ATCC 6538, 18 h; procedure, shortened: as §1
[6] = system: Staphylococcus aureus; test: Antibacterial activity against Staphylococcus aureus ATCC 25923 assessed as growth inhibition after 18 hr by CLSI broth microdilution method; details: ATCC 25923, 18 h; procedure, shortened: as §1

Row | Structure (SMILES) | MIC [1] [mg/L] | MIC [2] [mg/L] | MIC [3] [mg/L] | MIC [4] [mg/L] | MIC [5] [mg/L] | MIC [6] [mg/L]
1 | COc1ccc(-n2c(S)nnc2CSc2nnc(-c3ccccc3)n2-c2ccccc2)cc1 | > 1000 | 500 (≈ 1060 µM) | > 1000 | > 1000 | > 1000 | 1000 (≈ 2120 µM)
2 | Sc1nnc(CSc2nnc(-c3ccccc3)n2-c2ccccc2)n1-c1ccccc1 | > 1000 | 500 (≈ 1130 µM) | > 1000 | > 1000 | > 1000 | 1000 (≈ 2260 µM)
3 | S=c1[nH]nc(CSc2nnc(-c3ccccc3)n2-c2ccccc2)n1C1CCCCC1 | 250 (≈ 557 µM) | 1000 (≈ 2230 µM) | 500 (≈ 1110 µM) | 500 (≈ 1110 µM) | 250 (≈ 557 µM) | 500 (≈ 1110 µM)
4 | c1ccc(CNc2nnc(CSc3nnc(-c4ccccc4)n3-c3ccccc3)s2)cc1 | 125 (≈ 274 µM) | – | 15.6 (≈ 34.2 µM) | 500 (≈ 1100 µM) | – | 250 (≈ 548 µM)
5 | CO/N=C(\C(=O)N[C@@H]1C(=O)N2C(C(=O)O)=C(COC(N)=O)CS[C@H]12)c1ccco1 [CEFUROXIME] | 0.49 (≈ 1.15 µM) | 62.5 (≈ 147 µM) | 0.49 (≈ 1.15 µM) | 0.24 (≈ 0.566 µM) | 1.95 (≈ 4.59 µM) | 0.49 (≈ 1.15 µM)

Other lines, results leading:

Row | MIC [1] [mg/L] | MIC [2] [mg/L] | MIC [3] [mg/L] | MIC [4] [mg/L] | MIC [5] [mg/L] | MIC [6] [mg/L] | Structure (SMILES)
6 | 1000 (≈ 2140 µM) | 1000 (≈ 2140 µM) | 1000 (≈ 2140 µM) | > 1000 | > 1000 | > 1000 | O=C(CSc1nnc(-c2ccccc2)n1-c1ccccc1)NNC(=S)NC1CCCCC1
7 | 1000 (≈ 1980 µM) | 1000 (≈ 1980 µM) | 500 (≈ 991 µM) | 500 (≈ 991 µM) | 1000 (≈ 1980 µM) | 500 (≈ 991 µM) | COc1ccc(CNC(=S)NNC(=O)CSc2nnc(-c3ccccc3)n2-c2ccccc2)cc1
8 | 1000 (≈ 2190 µM) | 500 (≈ 1100 µM) | 500 (≈ 1100 µM) | 1000 (≈ 2190 µM) | > 1000 | > 1000 | CCOC(=O)NC(=S)NNC(=O)CSc1nnc(-c2ccccc2)n1-c1ccccc1
9 | 125 (≈ 256 µM) | 125 (≈ 256 µM) | 250 (≈ 512 µM) | 125 (≈ 256 µM) | 250 (≈ 512 µM) | 31.2 (≈ 64 µM) | O=C(CSc1nnc(-c2ccccc2)n1-c1ccccc1)NNC(=S)NC(=O)c1ccccc1
10 | 1000 (≈ 2460 µM) | 1000 (≈ 2460 µM) | 1000 (≈ 2460 µM) | 1000 (≈ 2460 µM) | 1000 (≈ 2460 µM) | 1000 (≈ 2460 µM) | C=CCn1c(CSc2nnc(-c3ccccc3)n2-c2ccccc2)n[nH]c1=S
11 | 1000 (≈ 2190 µM) | > 1000 | > 1000 | 1000 (≈ 2190 µM) | 1000 (≈ 2190 µM) | 1000 (≈ 2190 µM) | S=c1[nH]nc(CSc2nnc(-c3ccccc3)n2-c2ccccc2)n1Cc1ccccc1
12 | > 1000 | > 1000 | > 1000 | > 1000 | 1000 (≈ 2050 µM) | > 1000 | COc1ccc(Cn2c(CSc3nnc(-c4ccccc4)n3-c3ccccc3)n[nH]c2=S)cc1
